Activity calls are given as the source filed them. No cut-off for these calls is given here. Where a SMILES comes first, the peptide text is derived from it.
How the values were obtained:
PBMC [1] = test: Immunosuppressive activity in human PBMC assessed as inhibition of PHA-induced cell proliferation at 1 to 100 ug/ml after 4 days by MTT assay; type: functional, cell-based
Summary of the method: (§1)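 PBMC (2×10^5 cells/well) in supplemented RPMI-1640, stimulated with 5 µg/mL PHA, with peptide at 1, 10 or 100 µg/mL. DMSO dilutions as control; no-PHA wells as baseline. Proliferation read by MTT after 4 days of incubation. Data given as mean OD of quadruplicate wells ± SE.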

PBMC [2] = test: Cytotoxicity against human PBMC assessed as reduction in cell viability at 1 to 100 ug/ml after 24 hrs by MTT assay; type: cell-based
Summary of the method: (§2)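 Single-donor PBMC isolated on LSM, resuspended in RPMI-1640 with 10% FCS, L-glutamine, pyruvate, 2-mercaptoethanol and antibiotics. Cells plated at 3×10^5 per well and cultured 24 h with peptide at 1, 10 or 100 µg/mL. Survival read by MTT and expressed as % viable cells versus matched DMSO controls.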

PBMC [3] = test: Anti-inflammatory activity in human PBMC assessed as inhibition of LPS-induced TNFalpha production at 10 ug/ml after overnight incubation by immunoassay; type: functional
Summary of the method: (§3)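 Diluted venous blood from a single donor (10× in RPMI-1640), 1 mL cultures, stimulated with 1 µg/mL LPS from E. coli O:111:B4. Peptides added at 1 and 10 µg/mL from DMSO stock (5 mg/200 µL) diluted in RPMI-1640. DMSO dilutions served as 100% controls. Overnight incubation, then supernatants frozen at -20 C and TNF-α measured by ELISA.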

PBMC [4] = test: Cytotoxicity against human PBMC assessed as reduction in cell viability at 100 ug/ml after 24 hrs by MTT assay; type: cell-based; summary of the method: as §2
PBMC [5] = test: Immunosuppressive activity in human PBMC assessed as inhibition of PHA-induced proliferation after 4 days by MTT assay; type: functional, cell-based; summary of the method: as §1
PBMC [6] = test: Immunosuppressive activity in human PBMC assessed as inhibition of PHA-induced cell proliferation at 10 ug/ml after 4 days by MTT assay; type: functional, cell-based; summary of the method: as §1
PBMC [7] = test: Anti-inflammatory activity in human PBMC assessed as inhibition of LPS-induced TNFalpha production at 1 to 10 ug/ml after overnight incubation by immunoassay; type: functional, cell-based; summary of the method: as §3
HT-29 = test: Cytotoxicity against human HT-29 cells at 12 ug/ml; type: functional, cell-based
A-431 = test: Cytotoxicity against human A431 cells at 6 ug/ml; type: functional, cell-based

| Structure (SMILES) | Activity (PBMC [1]) | Activity (PBMC [2]) | inhibition (PBMC [3]) | inhibition at 10 µg/mL (PBMC [3]) [%] | Activity (PBMC [5]) | Activity (PBMC [6]) | further results |
| --- | --- | --- | --- | --- | --- | --- | --- |
| CC[C@H](C)[C@H](N)C(=O)N[C@H](C(=O)N[C@@H](CC(C)C)C(=O)N[C@H](C(=O)N1CCC[C@H]1C(=O)N1CCC[C@H]1C(=O)N[C@@H](CCC(=O)N[C@@H](Cc1ccccc1)C(=O)N[C@@H](CC(C)C)C(=O)O)Cc1ccccc1)C(C)C)[C@@H](C)CC | inactive | Non-Toxic | inactive |  |  |  |  |
| CC[C@H](C)[C@H](N)C(=O)N[C@H](C(=O)N[C@@H](CC(C)C)C(=O)N[C@H](C(=O)N1CCC[C@H]1C(=O)N1CCC[C@H]1C(=O)N[C@H](CCC(=O)N[C@@H](Cc1ccccc1)C(=O)N[C@@H](CC(C)C)C(=O)O)Cc1ccccc1)C(C)C)[C@@H](C)CC | inactive | Non-Toxic |  | 45 |  |  |  |
| CC[C@H](C)[C@H](N)C(=O)N[C@H](C(=O)N[C@@H](CC(C)C)C(=O)N[C@H](C(=O)N1CCC[C@H]1C(=O)N1CCC[C@H]1C(=O)N[C@H](CCC(=O)N[C@H](CCC(=O)N[C@@H](CC(C)C)C(=O)O)Cc1ccccc1)Cc1ccccc1)C(C)C)[C@@H](C)CC | inactive | Non-Toxic |  | 45 |  |  |  |
| CC[C@H](C)[C@@H]1NC(=O)[C@H](CC(C)C)NC(=O)[C@H](Cc2ccccc2)NC(=O)CC[C@@H](Cc2ccccc2)NC(=O)[C@@H]2CCCN2C(=O)[C@@H]2CCCN2C(=O)[C@H](C(C)C)NC(=O)[C@H](CC(C)C)NC(=O)[C@H]([C@@H](C)CC)NC1=O |  |  | Active |  | Dose-dependent effect | Active | Activity (PBMC [4]): Toxic |
| CC[C@H](C)[C@H](N)C(=O)N[C@H](C(=O)N[C@@H](CC(C)C)C(=O)N[C@H](C(=O)N1CCC[C@H]1C(=O)N1CCC[C@H]1C(=O)N[C@@H](Cc1ccccc1)C(=O)N[C@H](CCC(=O)N[C@@H](CC(C)C)C(=O)O)Cc1ccccc1)C(C)C)[C@@H](C)CC | inactive | Non-Toxic |  | 45 |  |  |  |
| CC[C@H](C)[C@H](N)C(=O)N[C@H](C(=O)N[C@@H](CC(C)C)C(=O)N[C@H](C(=O)N1CCC[C@H]1C(=O)N1CCC[C@H]1C(=O)N[C@@H](Cc1ccccc1)C(=O)N[C@@H](CCC(=O)N[C@@H](CC(C)C)C(=O)O)Cc1ccccc1)C(C)C)[C@@H](C)CC | inactive | Non-Toxic |  | 45 |  |  |  |
| CC[C@H](C)[C@H](N)C(=O)N[C@H](C(=O)N[C@@H](CC(C)C)C(=O)N[C@H](C(=O)N1CCC[C@H]1C(=O)N1CCC[C@H]1C(=O)N[C@@H](CCC(=O)N[C@@H](CCC(=O)N[C@@H](CC(C)C)C(=O)O)Cc1ccccc1)Cc1ccccc1)C(C)C)[C@@H](C)CC | inactive | Non-Toxic |  | 45 |  |  |  |
| CC[C@H](C)[C@@H]1NC(=O)[C@H](CC(C)C)NC(=O)CC[C@@H](Cc2ccccc2)NC(=O)[C@H](Cc2ccccc2)NC(=O)[C@@H]2CCCN2C(=O)[C@@H]2CCCN2C(=O)[C@H](C(C)C)NC(=O)[C@H](CC(C)C)NC(=O)[C@H]([C@@H](C)CC)NC1=O |  |  | Active |  | Dose-dependent effect | Active | Activity (PBMC [4]): Toxic |
| CC[C@H](C)[C@@H]1NC(=O)[C@H](CC(C)C)NC(=O)CC[C@@H](Cc2ccccc2)NC(=O)CC[C@H](Cc2ccccc2)NC(=O)[C@@H]2CCCN2C(=O)[C@@H]2CCCN2C(=O)[C@H](C(C)C)NC(=O)[C@H](CC(C)C)NC(=O)[C@H]([C@@H](C)CC)NC1=O |  |  | Active |  | Dose-dependent effect | Active |  |
| CC[C@H](C)[C@@H]1NC(=O)[C@H](CC(C)C)NC(=O)CC[C@H](Cc2ccccc2)NC(=O)CC[C@H](Cc2ccccc2)NC(=O)[C@@H]2CCCN2C(=O)[C@@H]2CCCN2C(=O)[C@H](C(C)C)NC(=O)[C@H](CC(C)C)NC(=O)[C@H]([C@@H](C)CC)NC1=O |  |  | Active |  | Dose-dependent effect | Active | inhibition (PBMC [7]): Active |
| CC[C@H](C)[C@@H]1NC(=O)[C@H](CC(C)C)NC(=O)[C@H](Cc2ccccc2)NC(=O)[C@H](Cc2ccccc2)NC(=O)[C@@H]2CCCN2C(=O)[C@@H]2CCCN2C(=O)[C@H](C(C)C)NC(=O)[C@H](CC(C)C)NC(=O)[C@H]([C@@H](C)CC)NC1=O (cyclo(FFLIILVPP)) |  |  |  |  |  |  | Activity (HT-29): inactive; Activity (A-431): inactive |
| CC[C@H](C)[C@@H]1NC(=O)[C@H](CC(C)C)NC(=O)CC[C@H](Cc2ccccc2)NC(=O)CC[C@@H](Cc2ccccc2)NC(=O)[C@@H]2CCCN2C(=O)[C@@H]2CCCN2C(=O)[C@H](C(C)C)NC(=O)[C@H](CC(C)C)NC(=O)[C@H]([C@@H](C)CC)NC1=O |  |  | Active |  | Dose-dependent effect | Active |  |
| CC[C@H](C)[C@@H]1NC(=O)[C@H](CC(C)C)NC(=O)CC[C@@H](Cc2ccccc2)NC(=O)CC[C@@H](Cc2ccccc2)NC(=O)[C@@H]2CCCN2C(=O)[C@@H]2CCCN2C(=O)[C@H](C(C)C)NC(=O)[C@H](CC(C)C)NC(=O)[C@H]([C@@H](C)CC)NC1=O |  |  | Active |  | Dose-dependent effect | Active | Activity (PBMC [4]): Toxic |
| CC[C@H](C)[C@H](N)C(=O)N[C@H](C(=O)N[C@@H](CC(C)C)C(=O)N[C@H](C(=O)N1CCC[C@H]1C(=O)N1CCC[C@H]1C(=O)N[C@H](CCC(=O)N[C@@H](CCC(=O)N[C@@H](CC(C)C)C(=O)O)Cc1ccccc1)Cc1ccccc1)C(C)C)[C@@H](C)CC | inactive | Non-Toxic |  | 45 |  |  |  |
| CC[C@H](C)[C@H](N)C(=O)N[C@H](C(=O)N[C@@H](CC(C)C)C(=O)N[C@H](C(=O)N1CCC[C@H]1C(=O)N1CCC[C@H]1C(=O)N[C@@H](CCC(=O)N[C@H](CCC(=O)N[C@@H](CC(C)C)C(=O)O)Cc1ccccc1)Cc1ccccc1)C(C)C)[C@@H](C)CC | inactive | Non-Toxic |  | 45 |  |  |  |
| CC[C@H](C)[C@@H]1NC(=O)[C@H](CC(C)C)NC(=O)CC[C@H](Cc2ccccc2)NC(=O)[C@H](Cc2ccccc2)NC(=O)[C@@H]2CCCN2C(=O)[C@@H]2CCCN2C(=O)[C@H](C(C)C)NC(=O)[C@H](CC(C)C)NC(=O)[C@H]([C@@H](C)CC)NC1=O |  |  | Active |  | Dose-dependent effect | Active |  |
